From ChEMBL document CHEMBL4196248, “Callyspongidic Acids: Amphiphilic Diacids from the Tropical Eastern Pacific Sponge Callyspongia cf. californica” (J Nat Prod, 2018)
The source made the active and inactive calls. The calls are words filed in the database; no cut-off is given here.

Key:
[1] = test system: A2058; assay: Cytotoxicity against human A2058 cells measured after 24 hrs by MTT assay; assay type: functional, cell-based; conditions: A2058, 24 h
In short: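 Human-derived A2058 epithelial melanoma cells, run alongside a panel of other human tumour lines by a previously reported protocol; IC50 values derived.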

[2] = test system: Staphylococcus aureus; assay: Antimicrobial activity against methicillin-sensitive Staphylococcus aureus ATCC 29213 at 4 ug/ml measured after 20 hrs by spectrophotometric method; assay type: functional, organism-based
[3] = test system: Staphylococcus aureus; assay: Antimicrobial activity against methicillin-resistant Staphylococcus aureus MB5393 at 4 ug/ml measured after 20 hrs by spectrophotometric method; assay type: functional, organism-based
[4] = test system: Escherichia coli; assay: Antimicrobial activity against Escherichia coli ATCC 25922 at 4 ug/ml measured after 20 hrs by spectrophotometric method; assay type: functional, organism-based
[5] = test system: Klebsiella pneumoniae; assay: Antimicrobial activity against Klebsiella pneumoniae ATCC 700603 at 4 ug/ml measured after 20 hrs by spectrophotometric method; assay type: functional, organism-based
[6] = test system: Pseudomonas aeruginosa; assay: Antimicrobial activity against Pseudomonas aeruginosa PAO1 at 4 ug/ml measured after 20 hrs by spectrophotometric method; assay type: functional, organism-based
[7] = test system: Acinetobacter baumannii; assay: Antimicrobial activity against Acinetobacter baumannii CL5973 at 4 ug/ml measured after 20 hrs by spectrophotometric method; assay type: functional, organism-based
[8] = test system: Aspergillus fumigatus; assay: Antimicrobial activity against Aspergillus fumigatus ATCC 46645 at 4 ug/ml measured after 30 hrs by resazurin dye based assay; assay type: functional, organism-based
[9] = test system: Candida albicans; assay: Antimicrobial activity against Candida albicans ATCC 64124 at 4 ug/ml measured after 20 hrs by spectrophotometric method; assay type: functional, organism-based
[10] = test system: Staphylococcus aureus; assay: Antimicrobial activity against methicillin-sensitive Staphylococcus aureus ATCC 29213 at 32 ug/ml measured after 20 hrs by spectrophotometric method; assay type: functional, organism-based
[11] = test system: Staphylococcus aureus; assay: Antimicrobial activity against methicillin-resistant Staphylococcus aureus MB5393 at 32 ug/ml measured after 20 hrs by spectrophotometric method; assay type: functional, organism-based
[12] = test system: Escherichia coli; assay: Antimicrobial activity against Escherichia coli ATCC 25922 at 32 ug/ml measured after 20 hrs by spectrophotometric method; assay type: functional, organism-based
In short: (§1)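 Whole-cell growth-inhibition panel: Gram-negative E. coli ATCC25922, K. pneumoniae ATCC700603, P. aeruginosa PAO1 and A. baumannii CL5973, plus fungi A. fumigatus ATCC46645 and C. albicans ATCC64124. Method follows earlier-described protocols. Highest concentration tested 32 μg/mL.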

[13] = test system: Klebsiella pneumoniae; assay: Antimicrobial activity against Klebsiella pneumoniae ATCC 700603 at 32 ug/ml measured after 20 hrs by spectrophotometric method; assay type: functional, organism-based; in short: as §1
[14] = test system: Pseudomonas aeruginosa; assay: Antimicrobial activity against Pseudomonas aeruginosa PAO1 at 32 ug/ml measured after 20 hrs by spectrophotometric method; assay type: functional, organism-based; in short: as §1
[15] = test system: Acinetobacter baumannii; assay: Antimicrobial activity against Acinetobacter baumannii CL5973 at 32 ug/ml measured after 20 hrs by spectrophotometric method; assay type: functional, organism-based; in short: as §1
[16] = test system: Aspergillus fumigatus; assay: Antimicrobial activity against Aspergillus fumigatus ATCC 46645 at 32 ug/ml measured after 30 hrs by resazurin dye based assay; assay type: functional, organism-based; in short: as §1
[17] = test system: Candida albicans; assay: Antimicrobial activity against Candida albicans ATCC 64124 at 32 ug/ml measured after 20 hrs by spectrophotometric method; assay type: functional, organism-based; in short: as §1

Structure (SMILES) | IC50 [1] [µM] | Activity [2] | Activity [3] | Activity [4] | Activity [5] | Activity [6] | Activity [7] | Activity [8] | Activity [9] | Activity [10] | Activity [11] | Activity [12] | Activity [13] | Activity [14] | Activity [15] | Activity [16] | Activity [17]
CCCCCCCCCCC[C@H](C(=O)O)[C@@](O)(Cc1ccc(O)cc1)C(=O)O | 3.2 | inactive | inactive | inactive | inactive | inactive | inactive | inactive | inactive |  |  |  |  |  |  |  | 
CCCCCCCCCC[C@H](C(=O)O)[C@@](O)(Cc1ccc(O)cc1)C(=O)O | 26 |  |  |  |  |  |  |  |  | inactive | inactive | inactive | inactive | inactive | inactive | inactive | inactive
CCCCCC/C=C\CCCC[C@H](C(=O)O)[C@@](O)(Cc1ccc(O)cc1)C(=O)O | > 30 |  |  |  |  |  |  |  |  | inactive | inactive | inactive | inactive | inactive | inactive | inactive | inactive
CCCCCCCCCCCC[C@H](C(=O)O)[C@@](O)(Cc1ccc(O)cc1)C(=O)O | 30 |  |  |  |  |  |  |  |  | inactive | inactive | inactive | inactive | inactive | inactive | inactive | inactive
